One compound from ChEMBL document CHEMBL3085690, “Naturally occurring antimicrobial peptide OH-CATH30 selectively regulates the innate immune response to protect against sepsis” (J Med Chem, 2013) can be followed below.

Molecules are shown by their SMILES. The source made the active and inactive calls. The calls are words filed in the database; no cut-off is given here. Peptide text beside a SMILES is read from it.

Series [1] is described as follows: Induction of IL-6 mRNA up-regulation in mouse BMDM at 20 ug/ml after 3 hrs by qRT-PCR analysis relative to control. It is filed as functional. The gist of the method: (§1)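 Murine BMDMs stimulated with peptide, then target mRNA quantified by qRT-PCR. Expression normalized to GAPDH, with untreated cells set to 1.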
Series [2] is filed under the species Mus musculus. Nature of the series: Activation of JNK in mouse BMDM assessed as phosphorylation at 10 ug/ml by Western blotting. The method, boiled down: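 BMDMs cultured in RPMI 1640 with 10% FCS and 20% L929-conditioned medium. Lysates separated by 10% SDS-PAGE, blotted to PVDF and blocked in 5% BSA. Probed for phospho-JNK/JNK or phospho-p38/p38, then HRP goat anti-rabbit IgG, chemiluminescence read-out.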
(In general: A western blot detects proteins with antibodies after separation by electrophoresis.)

Series [3] concerns Mus musculus. The experiment in a line: Stimulation of innate immune response in Kunming mouse assessed as increase of IL-1Ra level in peritoneal lavage at 10 mg/kg, ip after 5 hrs. The class given is functional, organism-based. Further details: dose 10 mg/kg. The gist of the method:
(§2)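 Female Kunming mice (18−22 g) received a single ip injection of peptide at 10 mg/kg in sterile saline. Peritoneal lavage was collected in 2 mL of cold sterile saline 5 h later, and cytokines and chemokines were measured by ELISA. Data are mean ± SD from four mice, compared by unpaired t test.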

Series [4] deals with Mus musculus. Nature of the series: Stimulation of innate immune response in Kunming mouse assessed as protection against Pseudomonas aeruginosa ATCC 27853-induced mortality by measuring survival rate at 10 mg/kg, ip administered 5 hrs before bacterial infection measured up to 7 days. It is filed as functional. The settings on record: route intraperitoneal. The gist of the method:
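Female Kunming mice (18−22 g) received a single ip dose in sterile saline 5 h before ip challenge with P. aeruginosa 27853 (8 × 10^7 CFU/mouse; n = 8) or S. aureus 25923 (2 × 10^8 CFU/mouse; n = 10). Mice were checked every 6 h for up to 7 days, with a humane end point. Curves were compared by log-rank test.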

Series [5] deals with BMDM. Nature of the series: Induction of CXCL1 mRNA up-regulation in mouse BMDM at 20 ug/ml after 3 hrs by qRT-PCR analysis. It is filed as functional. The method, boiled down: as §1
Series [6] has as its system Mus musculus. The experiment in a line: Stimulation of innate immune response in Kunming mouse assessed as increase of neutrophils in peritoneal lavage at 10 mg/kg, ip after 5 hrs. The class given is functional, organism-based. Also on record: dose 10 mg/kg. The method, boiled down: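 Female Kunming mice were given peptide ip at 10 mg/kg. At 5 h, peritoneal cells were recovered by lavage with 2 mL PBS and counted. Cells were stained with anti-F4/80-PE and GR1-FITC for 30 min at room temperature and typed by flow cytometry: neutrophils GR1+/F4/80−, resident monocytes/macrophages GR1−/F4/80+, inflammatory monocytes GR1+/F4/80+. Data are mean ± SD from three mice, unpaired t test.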

Series [7] relates to Mus musculus. Nature of the series: Stimulation of innate immune response in Kunming mouse assessed as increase of CXCL2 level in peritoneal lavage at 10 mg/kg, ip after 5 hrs. It is filed as functional, organism-based. Also on record: dose 10 mg/kg. The method, boiled down: as §2
For series [8], the system named is Mus musculus. Nature of the series: Stimulation of innate immune response in Kunming mouse assessed as increase of CXCL1 level in peritoneal lavage at 10 mg/kg, ip after 5 hrs. The class given is functional, organism-based. Also on record: dose 10 mg/kg. The method, boiled down:
as §2

The subject of series [9] is Mus musculus. Nature of the series: Stimulation of innate immune response in Kunming mouse assessed as protection against CLP-induced mortality by measuring survival rate at 10 mg/kg, ip administered 12 hrs before bacterial infection measured up to 7 days. It is filed as functional. As to conditions: route intraperitoneal.
Series [10] has as its system Mus musculus. The experiment in a line: Stimulation of innate immune response in Kunming mouse assessed as protection against drug-resistant Pseudomonas aeruginosa-induced mortality by measuring survival rate at 10 mg/kg, ip administered 5 hrs before bacterial infection measured up to 7 days. As to conditions: route intraperitoneal. The class given is functional. The method, boiled down: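 Female Kunming mice (18−22 g) were dosed ip in sterile saline at 10 mg/kg, 5 h before ip challenge with clinical drug-resistant isolates: E. coli (n = 12), P. aeruginosa (n = 10) or S. aureus (n = 15). Survival was recorded for up to 7 days, with checks every 6 h and euthanasia by CO2 at the humane end point.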

For series [11], the system named is Mus musculus. The experiment in a line: Stimulation of innate immune response in Kunming mouse assessed as increase of IL-1beta level in peritoneal lavage at 10 mg/kg, ip after 5 hrs. It is filed as functional, organism-based. Further details: dose 10 mg/kg. The gist of the method:
as §2

Series [12] relates to Mus musculus. The experiment in a line: Stimulation of innate immune response in neutropenic Kunming mouse infected with Pseudomonas aeruginosa ATCC 27853 assessed as increase of number of neutrophils and inflammatory monocytes in peritoneal lavage at 10 mg/kg, ip up to 24 hrs. It is filed as functional, organism-based. Also on record: dose 10 mg/kg. The method, boiled down:
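Mice were made neutropenic with ip cyclophosphamide, 150 mg/kg on day 0 and 100 mg/kg on day 3. They were then injected ip with peptide at 10 mg/kg. Peritoneal cells were collected up to 24 h afterwards and typed by flow cytometry after GR1/F4/80 staining.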

Series [13] concerns the target Mitogen-activated protein kinase 1 and 3 (ERK2 and ERK1) (Mus musculus) (UniProt P63085+Q63844). Nature of the series: Activation of ERK1/2 in mouse BMDM assessed as phosphorylation at 10 ug/ml after 15 to 30 mins by Western blotting. The class given is protein assay. The method, boiled down: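 BMDMs (bone marrow cells grown in RPMI 1640 with 10% FCS and 20% L929-conditioned medium) stimulated, then lysates run on 10% SDS-PAGE and transferred to PVDF. Membranes blocked with 5% BSA and probed with phospho-ERK1/2 and total ERK1/2 antibodies, or with anti-IκBα. HRP anti-rabbit secondary, chemiluminescent detection.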

Series [14] can be described thus: Induction of IL-10 mRNA up-regulation in mouse BMDM at 20 ug/ml after 3 hrs by qRT-PCR analysis relative to control. The class given is functional. The method, boiled down: as §1
For orientation: Quantitative PCR measures a nucleic acid by following its amplification.

In series [15] the test system is Mus musculus. The experiment in a line: Stimulation of innate immune response in clodronate liposomes treated Kunming mouse monocytes depletion model assessed as recruitment of neutrophils at 10 mg/kg, ip. Also on record: dose 10 mg/kg. The class given is functional, organism-based.
The test system of series [16] is BMDM. Nature of the series: Increase of TNFalpha protein level in mouse BMDM at 20 ug/ml after 18 hrs by ELISA. It is filed as functional. The gist of the method: (§3)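 Bone marrow-derived macrophages (RPMI 1640, 10% FCS, 20% L929-conditioned medium) stimulated with peptide for 18 h. Cytokines and chemokines in culture supernatant quantified by sandwich ELISA. Mean ± SD from three independent experiments, unpaired t test.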
On the technique in general: In an ELISA, binding on a coated surface is turned into a signal by an enzyme label.

Series [17] concerns BMDM. Nature of the series: Increase of IL-1Ra protein level in mouse BMDM at 20 ug/ml after 18 hrs by ELISA. It is filed as functional. The method, boiled down:
as §3

For series [18], the system named is BMDM. Nature of the series: Increase of CXCL2 production in mouse BMDM after 6 hrs by ELISA in presence of TLR4/MD2 Ab. It is filed as functional.
The nature of series [19]: Cytotoxicity against mouse BMDM at 5 to 20 ug/ml by LDH release assay.
Series [20] is described as follows: Increase of CXCL2 production in mouse BMDM after 6 hrs by ELISA in presence of NFkappaB inhibitor Bay11-7082. The class given is functional.

Sequence of Mitogen-activated protein kinase 1 and 3 (ERK2 and ERK1) (Mus musculus) (P63085 whole entry, looked up): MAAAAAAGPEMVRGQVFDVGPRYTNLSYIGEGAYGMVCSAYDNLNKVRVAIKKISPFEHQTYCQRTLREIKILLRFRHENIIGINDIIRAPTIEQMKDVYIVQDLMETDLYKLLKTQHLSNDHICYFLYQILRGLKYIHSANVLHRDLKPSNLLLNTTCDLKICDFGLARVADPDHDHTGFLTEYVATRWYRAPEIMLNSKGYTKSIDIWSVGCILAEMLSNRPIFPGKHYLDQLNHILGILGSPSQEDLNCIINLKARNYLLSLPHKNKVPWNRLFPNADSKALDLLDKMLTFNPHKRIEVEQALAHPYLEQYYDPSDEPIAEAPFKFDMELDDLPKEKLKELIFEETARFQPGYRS
Sequence of Mitogen-activated protein kinase 1 and 3 (ERK2 and ERK1) (Mus musculus) (Q63844 whole entry, looked up): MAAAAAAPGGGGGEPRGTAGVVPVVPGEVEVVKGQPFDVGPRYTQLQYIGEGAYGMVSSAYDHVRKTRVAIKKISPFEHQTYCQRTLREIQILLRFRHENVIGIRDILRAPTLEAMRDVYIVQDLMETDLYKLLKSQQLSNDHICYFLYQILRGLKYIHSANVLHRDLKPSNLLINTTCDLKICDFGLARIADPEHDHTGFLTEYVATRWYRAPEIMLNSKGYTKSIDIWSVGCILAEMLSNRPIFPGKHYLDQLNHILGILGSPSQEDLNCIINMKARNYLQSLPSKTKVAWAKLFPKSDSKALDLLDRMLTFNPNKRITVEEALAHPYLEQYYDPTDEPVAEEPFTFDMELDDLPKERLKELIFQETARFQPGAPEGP

Regarding `CC[C@H](C)[C@H](NC(=O)[C@@H](NC(=O)[C@H](CCCNC(=N)N)NC(=O)[C@@H]1CCCN1C(=O)[C@H](CCCCN)NC(=O)[C@H](CCCCN)NC(=O)[C@H](Cc1ccccc1)NC(=O)[C@H](Cc1ccccc1)NC(=O)[C@H](CCCCN)NC(=O)[C@H](CCCCN)NC(=O)[C@H](C)NC(=O)[C@H](CCCNC(=N)N)NC(=O)[C@H](CCCCN)NC(=O)[C@H](CCCCN)NC(=O)[C@@H](NC(=O)[C@H](CO)NC(=O)[C@H](CC(N)=O)NC(=O)[C@H](CCCCN)NC(=O)[C@H](CC(C)C)NC(=O)[C@H](CCCCN)NC(=O)[C@H](CCCCN)NC(=O)[C@H](Cc1ccccc1)NC(=O)[C@H](Cc1ccccc1)NC(=O)[C@@H](N)CCCCN)C(C)C)C(C)C)C(=O)NCC(=O)N[C@H](C(=O)N[C@@H](CO)C(=O)N[C@H](C(=O)N1CCC[C@H]1C(=O)N[C@@H](Cc1ccccc1)C(=O)O)[C@@H](C)CC)C(C)C` (H-KFFKKLKNSVKKRAKKFFKKPRVIGVSIPF-OH), the “fold change (FC)” value in series [1] is on record as 4.5; in series [14], 5. The result in series [2], in series [3], in series [5], in series [6], in [7] and in series [8] was Active. The outcome in [13] and in series [17] was Active. For the same compound, the survival at 10 mg/kg in series [4] was greater than 85%; in series [9] it was 70%; in [10], 95%. The result in series [11], in series [12], in series [15], in [16] and in [18] was inactive. The values for the Activity entry in [19] and in [20] were “Non-toxic” and 1000 pg/mL, respectively.
